≈ marks a conversion by molar mass, not a printed value.
Legend:
[1] = test system: Human alphaherpesvirus 1; experiment: Antiviral activity against HSV1 infected in african green monkey Vero cells after 72 hrs by SRB assay; format: functional, organism-based; details: Human alphaherpesvirus 1, Vero
Procedure, shortened: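 HSV-1 (30 PFU) added to wells with test samples (final 20–50 µg/mL), then Vero cells plated at 1 × 10^5 cells/mL. Vero cells grown in MEM with 10% heat-inactivated FBS and antibiotics. Incubated 72 h at 37 °C, 5% CO2. Cells then fixed and stained, and OD read at 510 nm. Acyclovir was the reference.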

[2] = Cytotoxicity against Spodoptera frugiperda Sf9 cells after 24 hrs by MTT assay; format: functional, cell-based; details: Sf9, 24 h
Procedure, shortened: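 Seeded 4 × 10^3 cells/well and left 48 h to attach. Exposed 24 h to 1:2 serial dilutions from 200 to 1.56 µg/mL (top dose in 1% DMSO) with penicillin/streptomycin. Then 24 h recovery in fresh medium. MTT 4 h, formazan dissolved in DMSO/glycine buffer pH 10.5, OD 570 nm. Four wells per point; IC50 by metabolic competence.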

[3] = Cytotoxicity against Aedes albopictus C6/36 cells after 24 hrs by MTT assay; format: functional, cell-based; details: C6/36, 24 h
Procedure, shortened: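 C6/36 cells in MEM with 10% FCS and 1.1 g/L Na2CO3, at 28 °C, antibiotic-free stock. Seeded 1.6 × 10^4 cells/well and left 48 h to attach. Exposed 24 h to 1:2 serial dilutions from 200 to 1.56 µg/mL (top dose in 1% DMSO) with penicillin/streptomycin. Then 24 h recovery in fresh medium. MTT 4 h, formazan dissolved in DMSO/glycine buffer pH 10.5, OD 570 nm. Four wells per point; IC50 by metabolic competence.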

[4] = test system: Mycobacterium tuberculosis; experiment: Antimycobacterial activity against Mycobacterium tuberculosis H37Ra by microplate alamar blue assay; format: functional
[5] = test system: KB; experiment: Cytotoxicity against human KB cells by SRB assay; format: functional, cell-based
[6] = Cytotoxicity against human BC cells by SRB assay; format: functional, cell-based
[7] = test system: Vero; experiment: Cytotoxicity against african green monkey Vero cells by SRB assay; format: cell-based; details: Chlorocebus sabaeus

Row | Structure (SMILES) | IC50 [1] [µg/mL] | IC50 [2] [µg/mL] | IC50 [3] [µg/mL] | MIC [4] [µg/mL] | IC50 [5] [µg/mL] | IC50 [6] [µg/mL] | IC50 [7] [µg/mL]
1 | C=C1CC[C@@H]2[C@@]3(C)CCC[C@@]2(C(=O)OC3)[C@@H]1CC(=O)c1ccoc1 | > 20 | 26 (≈ 79.2 µM) | 72 (≈ 219 µM) | 100 (≈ 304 µM) | > 20 | > 20 | > 50
2 | Nc1nc2c(ncn2COCCO)c(=O)[nH]1 [ACYCLOVIR] | 2 (≈ 8.88 µM) | – | – | – | – | – | –
3 | Cc1c2ccncc2c(C)c2c1[nH]c1ccccc12 [ELLIPTECINE] | – | – | – | – | 0.1 (≈ 0.406 µM) | 0.1 (≈ 0.406 µM) | 0.4 (≈ 1.62 µM)
4 | NNC(=O)c1ccncc1 [ISONIAZID] | – | – | – | 0.04 (≈ 0.292 µM) | – | – | –
5 | NC[C@H]1O[C@H](O[C@H]2[C@H](O)[C@@H](O[C@H]3O[C@H](CO)[C@@H](O)[C@H](N)[C@H]3O)[C@H](N)C[C@@H]2N)[C@H](O)[C@@H](O)[C@@H]1O.O=S(=O)(O)O [KANAMYCIN SULFATE] | – | – | – | 2 | – | – | –
6 | CO[C@@]12[C@H](COC(N)=O)C3=C(C(=O)C(C)=C(N)C3=O)N1C[C@@H]1N[C@@H]12 [MITOMYCIN] | – | 3 (≈ 8.97 µM) | 3 (≈ 8.97 µM) | – | – | – | –
7 | C=C1CC[C@@H]2[C@@]3(C)CCC[C@@]2(C(=O)OC3)[C@@H]1CCc1ccoc1 [POTAMOGETONIN] | > 20 | 15 (≈ 47.7 µM) | 22 (≈ 70 µM) | 100 (≈ 318 µM) | > 20 | > 20 | > 50
8 | C=C1CC[C@@H]2[C@](C)(COC(C)=O)CCC[C@@]2(CO)[C@@H]1CCc1ccoc1 [POTAMOGETONOL] | 3 (≈ 8.32 µM) | 23 (≈ 63.8 µM) | 43 (≈ 119 µM) | 50 (≈ 139 µM) | > 20 | > 20 | 28 (≈ 77.7 µM)
9 | C=C1CC[C@@H]2[C@](C)(COC(C)=O)CCC[C@@]2(C=O)[C@@H]1CCc1ccoc1 [POTAMOGETONYDE] | 8 (≈ 22.3 µM) | 11 (≈ 30.7 µM) | 30 (≈ 83.7 µM) | 100 (≈ 279 µM) | > 20 | > 20 | 31 (≈ 86.5 µM)

— ChEMBL document CHEMBL1150578, “Potent antiviral potamogetonyde and potamogetonol, new furanoid labdane diterpenes from Potamogeton malaianus” (J Nat Prod, 2001)
